Among the data in ChEMBL document CHEMBL3045023, “Design, synthesis, and antiviral activity evaluation of phenanthrene-based antofine derivatives” (2012) are inhibition of growth and Activity values, retold here.

Common to all, as to format: functional
For assay [1], the system named is Tobacco mosaic virus. As to the kind of experiment: Antiviral activity against Tobacco mosaic virus (TMV) assessed as inhibition of viral growth at 1 ug/mL. Particulars: read-out: GI.
Assay [2] relates to Tobacco mosaic virus. As to the kind of experiment: Antiviral activity against Tobacco mosaic virus (TMV) assessed as inhibition of viral growth at 500 ug/mL. Particulars: read-out: GI. A digest of the protocol:
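Leaves of 5–6-growth-stage tobacco were rub-inoculated with TMV juice (5.88 × 10−2 μg/mL), then cut into halves along the main vein. One half was immersed in 500 μg/mL compound and the other in double-distilled water, each for 20 min. Halves were cultured at 25 °C for 72 h, with at least 3 replicates. Inhibition % = (control − treated average lesion number)/control × 100.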

For assay [3], the system named is Tobacco mosaic virus. As to the kind of experiment: Antiviral activity against Tobacco mosaic virus (TMV) inoculation on Nicotiana tabacum L. whole leaves assessed as virus infection protective effect at 500 ug/mL measured 3 to 4 days post inoculation. In a few lines: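 On N. tabacum L. leaves of the same age, compound was smeared on the left half and solvent on the right half as control. After 12 h, leaves were dusted with silicon carbide, brush-inoculated with TMV (6 × 10−3 mg/mL), then washed. Local lesions were counted 3–4 days later, in triplicate. Inhibition % was calculated from average lesion numbers versus control.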

Assay [4] concerns Tobacco mosaic virus. As to the kind of experiment: Antiviral activity against Tobacco mosaic virus (TMV) inoculation on Nicotiana tabacum L. whole leaves assessed as virus infection curative effect at 500 ug/mL measured 3 to 4 days post inoculation. In a few lines:
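Whole N. tabacum L. leaves of the same age were inoculated with TMV (6.0 × 10−3 mg/mL), then washed and dried. Compound was then smeared on the left half and solvent on the right half as control. Local lesions were counted 3–4 days post-inoculation, in triplicate. Inhibition % was calculated from average lesion numbers versus control.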

In assay [5] the test system is Tobacco mosaic virus. Description: Antiviral activity against Tobacco mosaic virus (TMV) inoculation on Nicotiana tabacum L. whole leaves assessed as virus inactivation effect at 500 ug/mL measured 3 to 4 days post inoculation. A digest of the protocol: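 TMV was mixed with an equal volume of compound solution for 30 min. The mixture was inoculated on the left half of N. tabacum L. leaves, and virus mixed with solvent on the right half as control. Local lesions were recorded 3–4 days post-inoculation, in triplicate. Inhibition % was calculated from average lesion numbers versus control.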

In the case of `COc1ccc2c3c(c4cc(OC)c(OC)cc4c2c1)C[C@H]1CCCN1C3` [(-)-ANTOFINE], the inhibition of growth at 1 µg/mL with Tobacco mosaic virus [1] was 63%.

In the case of `COc1cc2c(Br)c(CN3CCC[C@H]3C#N)c3cc(OC)c(OC)cc3c2cc1OC`, the inhibition of growth at 500 µg/mL in the assay with Tobacco mosaic virus [2] came to 24.7%. For the same compound, the Activity in the assay on Tobacco mosaic virus [3] is 33.3%; with Tobacco mosaic virus [4], 18.2%; in the assay on Tobacco mosaic virus [5], 10.3%.

On to `COC(=O)[C@@H]1CCCN1C(=O)/C(=C/c1ccc(OC)c(OC)c1)c1ccc(OC)c(OC)c1`, for which the inhibition of growth at 500 µg/mL with Tobacco mosaic virus [2] amounted to 17.5%. For the same compound, the figures for the Activity with Tobacco mosaic virus [3], in the assay on Tobacco mosaic virus [4] and in the assay on Tobacco mosaic virus [5] were 23.6%, 17.2% and 21.1%, respectively.

`COc1cc2cc(C(=O)O)c3cc(OC)c(OC)cc3c2cc1OC`: the inhibition of growth at 500 µg/mL in the assay with Tobacco mosaic virus [2] was 0%. The Activity stood at 4.8% in the assay on Tobacco mosaic virus [3], 3.6% in the assay on Tobacco mosaic virus [4] and 4.2% with Tobacco mosaic virus [5].

On to `CCN(CC)C(=O)[C@@H]1CCCN1Cc1c(Br)c2cc(OC)c(OC)cc2c2c(Br)c(OC)ccc12`, for which the inhibition of growth at 500 µg/mL with Tobacco mosaic virus [2] was 32.5%. In addition, the Activity turned out to be 26.1% with Tobacco mosaic virus [3], 23.5% in the assay with Tobacco mosaic virus [4] and 20.7% in the assay with Tobacco mosaic virus [5].

In the case of `CCN(CC)C(=O)[C@@H]1CCCN1Cc1c(Br)c2cc(OC)c(OC)cc2c2cc(OC)c(OC)cc12`, the inhibition of growth at 500 µg/mL in the assay on Tobacco mosaic virus [2] worked out at 17.2%. Moreover, the Activity with Tobacco mosaic virus [3] is given as 25.3%; with Tobacco mosaic virus [4] it was 21.6%; with Tobacco mosaic virus [5], 22%.

For the compound `COc1ccc2c(CN3CCC[C@H]3C(N)=O)c(Br)c3cc(OC)c(OC)cc3c2c1`, the inhibition of growth at 500 µg/mL in the assay on Tobacco mosaic virus [2] stood at 0%. Also, the Activity in the assay with Tobacco mosaic virus [3] is on record as 0%; in the assay with Tobacco mosaic virus [4], 5.6%; with Tobacco mosaic virus [5] it was 14.5%.

With `CCN(CC)C(=O)[C@@H]1CCCCN1Cc1c(Br)c2cc(OC)c(OC)cc2c2cc(OC)ccc12`, in the assay with Tobacco mosaic virus [2], the inhibition of growth at 500 µg/mL worked out at 30.7%. Besides, the Activity was 34.3% in the assay with Tobacco mosaic virus [3], 26.4% with Tobacco mosaic virus [4] and 25.2% in the assay on Tobacco mosaic virus [5].

Consider `COc1cc2cc(C(=O)N3CCC[C@H]3C#N)c3cc(OC)c(OC)cc3c2cc1OC`, for which, in the assay on Tobacco mosaic virus [2], the inhibition of growth at 500 µg/mL came to 12.5%. Also, the figures for the Activity with Tobacco mosaic virus [3], in the assay on Tobacco mosaic virus [4] and in the assay with Tobacco mosaic virus [5] were 10.3%, 15.6% and 17.6%, respectively.

On to `COc1cc2c3c(c4ccc(O)cc4c2cc1OC)CN1CCC[C@@H]1C3`, for which, in the assay on Tobacco mosaic virus [1], the inhibition of growth at 1 µg/mL stood at 70%.

For `COc1cc2cc(CN3CCCCC3)c3cc(OC)c(OC)cc3c2cc1OC`, the inhibition of growth at 500 µg/mL with Tobacco mosaic virus [2] is 38.4%. Besides, the Activity in the assay on Tobacco mosaic virus [3] stood at 35.9%; with Tobacco mosaic virus [4], 35.2%; with Tobacco mosaic virus [5], 30%.
